Reference: the RNAGym collection of RNA variant scans (doi:10.1126/science.aae0568)
Variants at the floor of the assay were thinned out.

B1: tRNA (parent)
chain: GUUCCGUUGGCGUAAUGGUAACGCGUCUCCCUCCUAAGGAGAAGACUGCGGGUUCGAGUCCCGUACGGAACG

Variants of: B1
Assay: yeast fitness relative to wild type (ratio to wild type); higher = fitter; tRNA-Arg(CCU), competitive growth, 37 C, YPD
Summary of the method: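 Amplicons of the tRNA-Arg(CCU) gene were sequenced, 100-nucleotide paired-end, from the start population and from each end population of a pooled yeast competition. The competition, in six parallel replicates, lasted 24 hours in YPD at 37°C. Fitness relative to wild type was calculated from changes in genotype frequencies. Genotypes had to have ≥ 100 starting reads, and estimates < 0.5 were set to 0.5.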

For U16A A20U C24G C33G C61A, which yeast fitness is on record?
Its yeast fitness is no more than 0.5.

Which yeast fitness does the source give for A15U G17A C29G here?
The yeast fitness was no more than 0.5.

With U16C C29A C55G A70U as the variant, how does the yeast fitness read?
Its yeast fitness is no more than 0.5.

Which yeast fitness does the source give for U16C C22U A37U C49A C62U here?
The yeast fitness was 0.6.

Which yeast fitness does the source give for A15U G23A C24G C29U C61A A69G here?
Its yeast fitness is no more than 0.5.

For U16C C27U C29A A40G A43C G50U, which yeast fitness is on record?
The yeast fitness was no more than 0.5.

Which yeast fitness does the source give for U16A C29U here?
Its yeast fitness is 0.775.

With U16C A65G A70C as the variant, how does the yeast fitness read?
Its yeast fitness is 0.786.

With U16C A40C A57U as the variant, how does the yeast fitness read?
The yeast fitness was 0.575.

With U16C A21G G63C as the variant, how does the yeast fitness read?
Its yeast fitness is no more than 0.5.

For A15U G39C A42C A65C, which yeast fitness is on record?
The yeast fitness was no more than 0.5.

With U16C C46G C55G C60G as the variant, how does the yeast fitness read?
The yeast fitness was 0.615.

Which yeast fitness does the source give for U16A G23C U26A C29U A42U G48A G67A here?
Its yeast fitness is no more than 0.5.

With A15U G41C as the variant, how does the yeast fitness read?
Its yeast fitness is 0.784.

With U16A A20G C27U G41C C55U A69U as the variant, how does the yeast fitness read?
The yeast fitness was no more than 0.5.

With U16C A40U A65U as the variant, how does the yeast fitness read?
Its yeast fitness is 0.588.

With U16A C24G G51A as the variant, how does the yeast fitness read?
The yeast fitness was no more than 0.5.

Which yeast fitness does the source give for U16A C22U U26C G67A here?
The yeast fitness was no more than 0.5.

Which yeast fitness does the source give for U16A G18C A20G C22U U54G C55A here?
The yeast fitness was 0.512.

With A15U G58C A70U as the variant, how does the yeast fitness read?
Its yeast fitness is 0.643.

Which yeast fitness does the source give for U16A C30G C34G A42U C66U here?
The yeast fitness was no more than 0.5.

With A15U U26A C55A A70C as the variant, how does the yeast fitness read?
Its yeast fitness is no more than 0.5.

For U16C A40C A57G C61U, which yeast fitness is on record?
Its yeast fitness is no more than 0.5.

With A15U U19C U47C A65G G68C as the variant, how does the yeast fitness read?
Its yeast fitness is no more than 0.5.

With U16A G41A A69C as the variant, how does the yeast fitness read?
The yeast fitness was 0.631.

For U16A A70C, which yeast fitness is on record?
Its yeast fitness is 0.897.

With U16A A70U as the variant, how does the yeast fitness read?
Its yeast fitness is 1.03.

Which yeast fitness does the source give for A15U G17C C27U C60G here?
The yeast fitness was no more than 0.5.

Which yeast fitness does the source give for U16A C24U C34A here?
The yeast fitness was 0.656.

With A15U C66U as the variant, how does the yeast fitness read?
Its yeast fitness is 0.738.

Which yeast fitness does the source give for A15U C66A here?
Its yeast fitness is 0.649.

For A15U U26A C31A, which yeast fitness is on record?
The yeast fitness was no more than 0.5.

For U16A C31A G67U, which yeast fitness is on record?
Its yeast fitness is no more than 0.5.

Which yeast fitness does the source give for U16C A21U C30U C34G A36C here?
Its yeast fitness is no more than 0.5.

Which yeast fitness does the source give for U16A C29G C31G C62U A69C here?
Its yeast fitness is no more than 0.5.

With A15U U19A C24A C34U A40C as the variant, how does the yeast fitness read?
Its yeast fitness is no more than 0.5.

With U16A G39C U54C C55U as the variant, how does the yeast fitness read?
The yeast fitness was no more than 0.5.

Which yeast fitness does the source give for U16C C22G C66U here?
The yeast fitness was 0.721.

For U16A G48C, which yeast fitness is on record?
The yeast fitness was 0.967.

For U16A G48A, which yeast fitness is on record?
The yeast fitness was 0.896.

With U16A C27G C46G G67A as the variant, how does the yeast fitness read?
Its yeast fitness is 0.505.

With U16A A36U C46A as the variant, how does the yeast fitness read?
Its yeast fitness is no more than 0.5.

For U16A A20G C34U G56C, which yeast fitness is on record?
The yeast fitness was 0.509.

Which yeast fitness does the source give for A15U U64C A65G here?
Its yeast fitness is 0.528.

With U16C A37U as the variant, how does the yeast fitness read?
The yeast fitness was 0.683.

With U16C A37C as the variant, how does the yeast fitness read?
Its yeast fitness is 0.678.

With U16A G51A as the variant, how does the yeast fitness read?
Its yeast fitness is 0.752.

With U16A C33A C34A as the variant, how does the yeast fitness read?
Its yeast fitness is no more than 0.5.

With U16A G38C C61U U64C as the variant, how does the yeast fitness read?
Its yeast fitness is no more than 0.5.

With U16C C22A A40G C60A as the variant, how does the yeast fitness read?
The yeast fitness was no more than 0.5.

With U16A G25C A40C C49U as the variant, how does the yeast fitness read?
Its yeast fitness is no more than 0.5.

Which yeast fitness does the source give for U16A A37G C62U here?
The yeast fitness was 0.543.

For U16C A43C A45U C49G, which yeast fitness is on record?
The yeast fitness was 0.722.

For U16C C24U C30U C62A, which yeast fitness is on record?
The yeast fitness was no more than 0.5.

Which yeast fitness does the source give for A15U U32A G50A G51A G56C C61G C62U here?
The yeast fitness was no more than 0.5.

Which yeast fitness does the source give for U16C A42G here?
Its yeast fitness is 0.904.

For U16A G38A C62A A69U, which yeast fitness is on record?
Its yeast fitness is no more than 0.5.

Which yeast fitness does the source give for U16A C27G A42U U53C here?
The yeast fitness was no more than 0.5.

Which yeast fitness does the source give for U16A C24G A43C here?
The yeast fitness was 0.512.

For U16A U19C, which yeast fitness is on record?
Its yeast fitness is 1.03.

Which yeast fitness does the source give for U16A U19A here?
Its yeast fitness is 0.952.

With A15U G38C as the variant, how does the yeast fitness read?
The yeast fitness was 0.699.

With U16A C62A as the variant, how does the yeast fitness read?
The yeast fitness was 0.786.

Which yeast fitness does the source give for A15U U28C here?
Its yeast fitness is 0.772.

For U16C C33U A36C G56C, which yeast fitness is on record?
The yeast fitness was no more than 0.5.

Which yeast fitness does the source give for U16A C27G A65C here?
The yeast fitness was 0.585.

For A15U U28A G68C, which yeast fitness is on record?
The yeast fitness was no more than 0.5.

For U16C A43G, which yeast fitness is on record?
The yeast fitness was 1.13.

Which yeast fitness does the source give for U16A C49U G52A C60A here?
The yeast fitness was no more than 0.5.

For U16C C30U C34G, which yeast fitness is on record?
Its yeast fitness is 0.579.

Which yeast fitness does the source give for A15U U16A C27G here?
The yeast fitness was 0.59.

With U16C C24U C29A C31G C34G as the variant, how does the yeast fitness read?
The yeast fitness was no more than 0.5.

Which yeast fitness does the source give for A15U U26A C29G G50A C61G G63C here?
Its yeast fitness is 0.57.

For U16C C22U C33G C55G, which yeast fitness is on record?
The yeast fitness was 0.53.

Which yeast fitness does the source give for U16A G17A C34U C66U A70U here?
Its yeast fitness is no more than 0.5.

Which yeast fitness does the source give for A15U G25C G67A here?
Its yeast fitness is no more than 0.5.

Which yeast fitness does the source give for U16A G52A A57C C66U here?
Its yeast fitness is no more than 0.5.

Which yeast fitness does the source give for A15U U47G A57C here?
Its yeast fitness is no more than 0.5.

Which yeast fitness does the source give for U16A A21G C27G C46U here?
The yeast fitness was 0.566.

For U16C A21U A43U C61G, which yeast fitness is on record?
Its yeast fitness is no more than 0.5.

For U16A G39A G48A G63A A65C, which yeast fitness is on record?
The yeast fitness was no more than 0.5.

With U16C C27G C29U U54C as the variant, how does the yeast fitness read?
The yeast fitness was 0.568.

For U16C A20C A36U C61U, which yeast fitness is on record?
Its yeast fitness is no more than 0.5.

With A15U C60A G63A as the variant, how does the yeast fitness read?
The yeast fitness was no more than 0.5.
